Assay results taken from ChEMBL document CHEMBL3739368, “Versixanthones A-F, Cytotoxic Xanthone-Chromanone Dimers from the Marine-Derived Fungus Aspergillus versicolor HDN1009” (J Nat Prod, 2015).
Structures can show the parent of a compound that is named as a salt. The source made the active and inactive calls. The calls are words filed in the database; no cut-off is given here.

Assays:
[1] = Cytotoxicity against human HL60 cells after 72 hrs by MTT assay; type: functional, cell-based; details: HL-60, 72 h
K562 = assay: Cytotoxicity against human K562 cells after 72 hrs by MTT assay; type: functional, cell-based; details: K562, 72 h
A549 = assay: Cytotoxicity against human A549 cells after 72 hrs by MTT assay; type: functional, cell-based; details: A549, 72 h
NCI-H1975 = assay: Cytotoxicity against human NCI-H1975 cells after 72 hrs by MTT assay; type: functional, cell-based; details: NCI-H1975, 72 h
[2] = Cytotoxicity against human MGC803 cells after 72 hrs by MTT assay; type: functional, cell-based; details: MGC-803, 72 h
[3] = Cytotoxicity against human HO8910 cells after 72 hrs by MTT assay; type: functional, cell-based; details: HO-8910, 72 h
[4] = Chemical stability of the compound in deuterated DMSO by NMR spectroscopic analysis; type: physicochemical
[5] = target: T1, DNA topoisomerase 1 (Homo sapiens) (UniProt P11387); assay: Inhibition of topoisomerase 1 (unknown origin) assessed as decrease in PBR322 DNA relaxation at 5 to 40 uM after 30 mins by ethidium bromide staining-based agarose gel electrophoresis
T1 sequence (whole entry): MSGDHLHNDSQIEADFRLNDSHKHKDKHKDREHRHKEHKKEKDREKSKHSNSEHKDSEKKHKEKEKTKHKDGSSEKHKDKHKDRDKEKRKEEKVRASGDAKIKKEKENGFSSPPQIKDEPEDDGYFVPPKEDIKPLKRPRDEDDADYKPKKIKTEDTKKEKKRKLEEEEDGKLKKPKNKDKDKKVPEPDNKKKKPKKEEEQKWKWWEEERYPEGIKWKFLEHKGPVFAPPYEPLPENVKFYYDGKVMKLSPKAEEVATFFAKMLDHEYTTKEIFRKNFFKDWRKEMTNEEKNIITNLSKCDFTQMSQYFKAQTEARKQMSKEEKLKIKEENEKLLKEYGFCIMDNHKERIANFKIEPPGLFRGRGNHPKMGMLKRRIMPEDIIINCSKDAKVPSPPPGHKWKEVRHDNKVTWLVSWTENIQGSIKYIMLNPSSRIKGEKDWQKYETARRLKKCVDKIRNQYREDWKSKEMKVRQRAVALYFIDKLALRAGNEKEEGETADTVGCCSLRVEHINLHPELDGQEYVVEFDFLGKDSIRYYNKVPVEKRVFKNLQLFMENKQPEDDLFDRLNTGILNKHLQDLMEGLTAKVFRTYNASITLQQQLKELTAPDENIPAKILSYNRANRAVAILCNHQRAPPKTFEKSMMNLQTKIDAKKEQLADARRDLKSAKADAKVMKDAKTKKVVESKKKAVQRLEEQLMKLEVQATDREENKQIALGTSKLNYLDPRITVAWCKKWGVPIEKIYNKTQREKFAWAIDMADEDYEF
How it was run: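 Supercoiled pBR322 plasmid DNA served as substrate. Samples were resolved on 1% agarose gels and stained with ethidium bromide. Supercoiled and relaxed DNA bands were marked on the gel.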

[6] = Cytotoxicity against human HCT116 cells after 72 hrs by MTT assay; type: functional, cell-based; details: HCT-116, 72 h

Stability [4] | inhibition [5] | Compound | IC50 [1] | IC50 (K562) | IC50 (A549) | IC50 (NCI-H1975) | IC50 [2] | IC50 [3] | IC50 [6]
Unstable |  | COC(=O)[C@@]12Oc3c(-c4ccc5c(c4O)C(=O)C[C@@](C(=O)OC)([C@@H]4OC(=O)C[C@@H]4C)O5)ccc(O)c3C(=O)C1=C(O)C[C@H](C)[C@H]2O | 2.6 µM | 7.1 µM | > 50 µM | 11.2 µM | > 50 µM | 10.1 µM | 
Unstable | Active | COC(=O)C[C@H](C)[C@@H](O)[C@]1(C(=O)OC)CC(=O)c2c(ccc(-c3ccc(O)c4c3O[C@]3(C(=O)OC)C(=C(O)C[C@H](C)[C@H]3O)C4=O)c2O)O1 | 1.6 µM | 11.1 µM |  | 2.7 µM | 2.2 µM | 2 µM | 
Unstable |  | COC(=O)[C@@]12Oc3c(-c4ccc(O)c5c4O[C@](C(=O)OC)([C@@H]4OC(=O)C[C@@H]4C)CC5=O)ccc(O)c3C(=O)C1=C(O)C[C@H](C)[C@H]2O | 9.9 µM |  | > 50 µM | > 50 µM | 21.6 µM | > 50 µM | 
 |  | COc1cccc2c1C(=O)c1c(O)c3c(c(O)c1C2=O)C[C@@](O)(C(=O)CO)C[C@@H]3O[C@H]1C[C@H](N)[C@H](O)[C@H](C)O1 [DOXORUBICIN HYDROCHLORIDE] |  |  |  | 0.8 µM | 0.2 µM |  | 0.2 µM
Unstable |  | COC(=O)C[C@H](C)[C@@H](O)[C@]1(C(=O)OC)CC(=O)c2c(ccc(-c3ccc4c(c3O)C(=O)C3=C(O)C[C@H](C)[C@@H](O)[C@]3(C(=O)OC)O4)c2O)O1 | 2.7 µM | 6.7 µM | 10.6 µM |  |  | 20.8 µM | 0.7 µM
Unstable |  | COC(=O)[C@@]12Oc3ccc(-c4ccc(O)c5c4O[C@](C(=O)OC)([C@@H]4OC(=O)C[C@@H]4C)CC5=O)c(O)c3C(=O)C1=C(O)C[C@H](C)[C@H]2O | 7.8 µM | 18.2 µM | > 50 µM | 25.6 µM |  | > 50 µM | > 50 µM
Unstable |  | COC(=O)[C@@]12Oc3ccc(-c4ccc5c(c4O)C(=O)C[C@@](C(=O)OC)([C@@H]4OC(=O)C[C@@H]4C)O5)c(O)c3C(=O)C1=C(O)C[C@H](C)[C@H]2O | 3.1 µM | 9.1 µM | 12.7 µM | > 50 µM | 9.8 µM | 13.9 µM | 6.1 µM
 |  | COC(=O)[C@@]12Oc3ccc(-c4ccc5c(c4O)C(=O)C4=C(O)C[C@H](C)[C@@H](O)[C@]4(C(=O)OC)O5)c(O)c3C(=O)C1=C(O)C[C@H](C)[C@H]2O | 1 µM | 2 µM | 2.1 µM |  | 1.5 µM | 1.5 µM | 0.9 µM
